Source: ChEMBL document CHEMBL5724801, “EUbOPEN Chemogenomics Library - Multiplex” (2024)
Where “and” joins values, the source holds several entries; their conditions need not be identical. Identical values can stand only once.

Tested on: HEK-293T
Test: Multiplex assay against HEK293T
Assay type: toxicity, cell-based
Conditions: human
Procedure, shortened: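 Four dyes were applied at seeding to live cells: Hoechst33342, BioTracker Green Microtubule Cytoskeleton Dye, MitoTracker Red and Annexin V Alexa Fluor 680. Imaging after compound addition used a CQ1 microscope at 37°C and 5% CO2. CellPathfinder machine-learning gating then sorted cells into Hoechst high-intensity objects or normal cells, normal cells into healthy, pyknosed or fragmented nuclei, and pyknosed cells into mitotic or apoptotic, with tubulin, mitochondrial-mass and membrane-permeability phenotypes given as per cents of healthy-nucleus cells.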

[1] = 12 h, 1 µM, compound concentration 1 uM
[2] = 12 h, 10 µM, compound concentration 10 uM
[3] = 24 h, 1 µM, compound concentration 1 uM
[4] = 24 h, 10 µM, compound concentration 10 uM
[5] = 48 h, 1 µM, compound concentration 1 uM
[6] = 48 h, 10 µM, compound concentration 10 uM

`CCC(=N\O)/C(C)=C/c1ccc(F)cc1` [A-079] was tested, and the “Population Apoptotic (%)” value [1] was 11.21% and 9.93%, the “Population Fragmented Nuclei (%)” value [1] was 3.75% and 3.83% and the “Population Hoechst High Intensity Objects (%)” value [1] was 0%. The “Population Membrane Permeable-Phenotype (%)” value [1] was 0% and 2.86%, the “Population Mitochondria Different-Phenotype (%)” value [1] was 29.63% and 22.86% and the “Population Mitotic Cells (%)” value [1] was 88.79% and 90.07%. The “Population Normal (%)” value [1] was 100%, the “Population Pyknosed Nuclei (%)” value [1] was 31.1% and 77.05% and the “Total Cell Count” value [1] was 373 and 183. For the same compound, the “Population Apoptotic (%)” value [2] was 7.79% and 9.52%, the “Population Fragmented Nuclei (%)” value [2] was 0.57% and 1.59% and the “Population Hoechst High Intensity Objects (%)” value [2] was 0.28% and 0.79%. The “Population Membrane Permeable-Phenotype (%)” value [2] was 0.51% and 0%, the “Population Mitotic Cells (%)” value [2] was 92.21% and 90.48% and the “Population Normal (%)” value [2] was 99.72% and 99.21%. The “Population Pyknosed Nuclei (%)” value [2] was 43.87% and 83.33%, the “Total Cell Count” value [2] was 352 and 127 and the “Population Apoptotic (%)” value [3] was 14.77% and 10.19%. For the same compound, the “Population Fragmented Nuclei (%)” value [3] was 4.65% and 2.11%, the “Population Healthy Nuclei (%)” value [3] was 80.21% and 41.05% and the “Population Hoechst High Intensity Objects (%)” value [3] was 0%. For the same compound, the “Population Membrane Permeable-Phenotype (%)” value [3] was 1.72% and 1.28%, the “Population Mitochondria Different-Phenotype (%)” value [3] was 15.02% and 6.41% and the “Population Mitotic Cells (%)” value [3] was 85.23% and 89.81%. For the same compound, the “Population Normal (%)” value [3] was 100%, the “Population Tubulin-Different-Phenotype (%)” value [3] was 7.73% and 3.85% and the “Population Apoptotic (%)” value [4] was 13.24% and 15.38%. The “Population Fragmented Nuclei (%)” value [4] was 1.47% and 1.14%, the “Population Healthy Nuclei (%)” value [4] was 73.48% and 39.77% and the “Population Hoechst High Intensity Objects (%)” value [4] was 0.18% and 0.56%. For the same compound, the “Population Membrane Permeable-Phenotype (%)” value [4] was 0.75% and 0%, the “Population Mitochondria Different-Phenotype (%)” value [4] was 16.04% and 8.57% and the “Population Mitotic Cells (%)” value [4] was 86.76% and 84.62%. For the same compound, the “Population Normal (%)” value [4] was 99.82% and 99.44%, the “Population Pyknosed Nuclei (%)” value [4] was 25.05% and 59.09% and the “Population Apoptotic (%)” value [5] was 8.9% and 17.46%. For the same compound, the “Population Fragmented Nuclei (%)” value [5] was 5.91% and 2.96%, the “Population Healthy Nuclei (%)” value [5] was 84.62% and 78.4% and the “Population Hoechst High Intensity Objects (%)” value [5] was 0% and 0.29%. The “Population Membrane Permeable-Phenotype (%)” value [5] was 6.52% and 3.4%, the “Population Mitochondria Different-Phenotype (%)” value [5] was 8.82% and 9.06% and the “Population Mitotic Cells (%)” value [5] was 91.1% and 82.54%. For the same compound, the “Population Normal (%)” value [5] was 100% and 99.71%, the “Population Pyknosed Nuclei (%)” value [5] was 9.47% and 18.64% and the “Population Apoptotic (%)” value [6] was 8.2% and 20.78%. The “Population Fragmented Nuclei (%)” value [6] was 3.08% and 0.64%, the “Population Healthy Nuclei (%)” value [6] was 85.54% and 50% and the “Population Hoechst High Intensity Objects (%)” value [6] was 0% and 0.64%. The “Population Membrane Permeable-Phenotype (%)” value [6] was 3.82% and 1.28%, the “Population Mitochondria Different-Phenotype (%)” value [6] was 18.43% and 25.64% and the “Population Mitotic Cells (%)” value [6] was 91.8% and 79.22%. For the same compound, the “Population Normal (%)” value [6] was 100% and 99.36%.
In the case of `COc1cc(NC(=O)CCN2CCC(OC(=O)Nc3ccccc3-c3ccccc3)CC2)c(Cl)cc1CNC[C@H](O)c1ccc(O)c2[nH]c(=O)ccc12` [BATEFENTEROL], the “Population Apoptotic (%)” value [1] is reported as 42% and 47%, the “Population Fragmented Nuclei (%)” value [1] is reported as 4% and 3% and the “Population Healthy Nuclei (%)” value [1] is reported as 81% and 78%. The “Population Hoechst High Intensity Objects (%)” value [1] was 7% and 8%, the “Population Membrane Permeable-Phenotype (%)” value [1] was 0% and the “Population Mitochondria Different-Phenotype (%)” value [1] was 65% and 84%. For the same compound, the “Population Mitotic Cells (%)” value [1] was 57% and 52%, the “Population Normal (%)” value [1] was 92% and 91% and the “Population Pyknosed Nuclei (%)” value [1] was 14% and 17%. The “Population Tubulin-Different-Phenotype (%)” value [1] was 44% and 41%, the “Total Cell Count” value [1] was 420 and 285 and the “Population Apoptotic (%)” value [2] was 100% and 52%. The “Population Hoechst High Intensity Objects (%)” value [2] was 31% and 11%, the “Population Membrane Permeable-Phenotype (%)” value [2] was 0% and 1% and the “Population Normal (%)” value [2] was 68% and 88%. For the same compound, the “Population Pyknosed Nuclei (%)” value [2] was 9% and 22%, the “Population Apoptotic (%)” value [3] was 44% and 41% and the “Population Fragmented Nuclei (%)” value [3] was 9% and 7%. The “Population Healthy Nuclei (%)” value [3] was 77% and 82%, the “Population Hoechst High Intensity Objects (%)” value [3] was 5% and 8% and the “Population Membrane Permeable-Phenotype (%)” value [3] was 0%. The “Population Mitochondria Different-Phenotype (%)” value [3] was 59% and 65%, the “Population Mitotic Cells (%)” value [3] was 55% and 58% and the “Population Normal (%)” value [3] was 94% and 91%. The “Population Pyknosed Nuclei (%)” value [3] was 12% and 9%, the “Population Tubulin-Different-Phenotype (%)” value [3] was 35% and 27% and the “Total Cell Count” value [3] was 527 and 403. The “Population Membrane Permeable-Phenotype (%)” value [4] was 0%, the “Population Mitochondria Different-Phenotype (%)” value [4] was 100% and 89% and the “Population Normal (%)” value [4] was 66% and 93%. The “Population Pyknosed Nuclei (%)” value [4] was 0% and 19%, the “Population Tubulin-Different-Phenotype (%)” value [4] was 100% and 78% and the “Population Apoptotic (%)” value [5] was 35% and 51%. The “Population Fragmented Nuclei (%)” value [5] was 15% and 13%, the “Population Healthy Nuclei (%)” value [5] was 75% and 79% and the “Population Hoechst High Intensity Objects (%)” value [5] was 3%. For the same compound, the “Population Membrane Permeable-Phenotype (%)” value [5] was 0%, the “Population Mitochondria Different-Phenotype (%)” value [5] was 36% and 42% and the “Population Mitotic Cells (%)” value [5] was 65% and 48%. For the same compound, the “Population Normal (%)” value [5] was 96%, the “Population Pyknosed Nuclei (%)” value [5] was 8% and 6% and the “Population Tubulin-Different-Phenotype (%)” value [5] was 17%. The “Total Cell Count” value [5] was 744 and 547, the “Population Apoptotic (%)” value [6] was 100% and 57% and the “Population Hoechst High Intensity Objects (%)” value [6] was 7%. For the same compound, the “Population Membrane Permeable-Phenotype (%)” value [6] was 0%, the “Population Mitochondria Different-Phenotype (%)” value [6] was 66% and 76% and the “Population Normal (%)” value [6] was 92%. For the same compound, the “Population Pyknosed Nuclei (%)” value [6] was 16% and 11% and the “Population Tubulin-Different-Phenotype (%)” value [6] was 66% and 74%.
`C[C@H](NC(=O)c1c(C(F)F)nn(C)c1Oc1cccc(C(F)(F)F)c1)c1ccc(C(=O)O)cc1` [PALUPIPRANT] was tested, and the “Population Apoptotic (%)” value [1] was 40% and 27%, the “Population Fragmented Nuclei (%)” value [1] was 6% and the “Population Healthy Nuclei (%)” value [1] was 80% and 83%. The “Population Hoechst High Intensity Objects (%)” value [1] was 7% and 5%, the “Population Membrane Permeable-Phenotype (%)” value [1] was 0% and the “Population Mitochondria Different-Phenotype (%)” value [1] was 44% and 60%. The “Population Mitotic Cells (%)” value [1] was 59% and 72%, the “Population Normal (%)” value [1] was 92% and 94% and the “Population Pyknosed Nuclei (%)” value [1] was 13% and 10%. The “Population Tubulin-Different-Phenotype (%)” value [1] was 28%, the “Total Cell Count” value [1] was 407 and 475 and the “Population Apoptotic (%)” value [2] was 38% and 60%. For the same compound, the “Population Fragmented Nuclei (%)” value [2] was 7% and 5%, the “Population Healthy Nuclei (%)” value [2] was 76% and 77% and the “Population Hoechst High Intensity Objects (%)” value [2] was 7% and 10%. For the same compound, the “Population Membrane Permeable-Phenotype (%)” value [2] was 0%, the “Population Mitochondria Different-Phenotype (%)” value [2] was 55% and 68% and the “Population Mitotic Cells (%)” value [2] was 61% and 40%. The “Population Normal (%)” value [2] was 92% and 89%, the “Population Pyknosed Nuclei (%)” value [2] was 16% and 17% and the “Population Tubulin-Different-Phenotype (%)” value [2] was 40% and 27%. For the same compound, the “Total Cell Count” value [2] was 371 and 293, the “Population Apoptotic (%)” value [3] was 36% and 46% and the “Population Fragmented Nuclei (%)” value [3] was 9% and 7%. For the same compound, the “Population Healthy Nuclei (%)” value [3] was 80% and 83%, the “Population Hoechst High Intensity Objects (%)” value [3] was 5% and 4% and the “Population Membrane Permeable-Phenotype (%)” value [3] was 1% and 0%. For the same compound, the “Population Mitochondria Different-Phenotype (%)” value [3] was 27% and 35%, the “Population Mitotic Cells (%)” value [3] was 63% and 53% and the “Population Normal (%)” value [3] was 94% and 95%. The “Population Pyknosed Nuclei (%)” value [3] was 10% and 9%, the “Population Tubulin-Different-Phenotype (%)” value [3] was 18% and 19% and the “Total Cell Count” value [3] was 527 and 604. For the same compound, the “Population Apoptotic (%)” value [4] was 26% and 55%, the “Population Fragmented Nuclei (%)” value [4] was 9% and 7% and the “Population Healthy Nuclei (%)” value [4] was 74% and 79%. The “Population Hoechst High Intensity Objects (%)” value [4] was 3% and 7%, the “Population Membrane Permeable-Phenotype (%)” value [4] was 0% and the “Population Mitochondria Different-Phenotype (%)” value [4] was 46% and 52%. The “Population Mitotic Cells (%)” value [4] was 73% and 44%, the “Population Normal (%)” value [4] was 96% and 92% and the “Population Pyknosed Nuclei (%)” value [4] was 16% and 13%. For the same compound, the “Population Tubulin-Different-Phenotype (%)” value [4] was 29% and 19%, the “Total Cell Count” value [4] was 465 and 353 and the “Population Apoptotic (%)” value [5] was 25% and 21%. The “Population Fragmented Nuclei (%)” value [5] was 13% and 14%, the “Population Healthy Nuclei (%)” value [5] was 79% and 78% and the “Population Hoechst High Intensity Objects (%)” value [5] was 2% and 4%. The “Population Membrane Permeable-Phenotype (%)” value [5] was 1% and 0%, the “Population Mitochondria Different-Phenotype (%)” value [5] was 17% and 18% and the “Population Mitotic Cells (%)” value [5] was 75% and 78%. The “Population Normal (%)” value [5] was 97% and 95%, the “Population Pyknosed Nuclei (%)” value [5] was 7% and 6% and the “Population Tubulin-Different-Phenotype (%)” value [5] was 13% and 9%. The “Total Cell Count” value [5] was 916 and 867, the “Population Apoptotic (%)” value [6] was 29% and 28% and the “Population Fragmented Nuclei (%)” value [6] was 18% and 15%. For the same compound, the “Population Healthy Nuclei (%)” value [6] was 75% and 77%, the “Population Hoechst High Intensity Objects (%)” value [6] was 1% and 3% and the “Population Membrane Permeable-Phenotype (%)” value [6] was 1% and 0%. The “Population Mitochondria Different-Phenotype (%)” value [6] was 24% and 28%, the “Population Mitotic Cells (%)” value [6] was 70% and 71% and the “Population Normal (%)” value [6] was 98% and 96%. For the same compound, the “Population Pyknosed Nuclei (%)” value [6] was 6%, the “Population Tubulin-Different-Phenotype (%)” value [6] was 16% and 17% and the “Total Cell Count” value [6] was 821 and 554.
